≈ marks a conversion by molar mass, not a printed value. Calls of active or inactive are those of the source. The calls are words filed in the database; no cut-off is given here.
Tests used:
Type in all cases: functional
[1] = Antioxidant activity assessed as nitric oxide radical scavenging activity at 1.0 ug/ml after 150 mins
How it was run: (§1)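 Sodium nitroprusside (10 mmol) in PBS at physiological pH was incubated with sample at 25 °C for 150 min in a 3 ml reaction. Aliquots taken every 30 min were mixed 1:1 with Griess reagent (1% sulphanilamide, 0.1% naphthylethylenediamine in 2% H3PO4), and absorbance was read at 546 nm. Runs were done in triplicate, and % scavenging was calculated against the blank.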

[2] = Antioxidant activity assessed as nitric oxide radical scavenging activity at 1.2 ug/ml after 150 mins; how it was run: as §1
[3] = Antioxidant activity assessed as nitric oxide radical scavenging activity at 0.8 ug/ml after 150 mins; how it was run: as §1
[4] = Antioxidant activity assessed as nitric oxide radical scavenging activity at 0.4 ug/ml after 150 mins; how it was run: as §1
[5] = Antioxidant activity assessed as nitric oxide radical scavenging activity at 0.2 ug/ml after 150 mins; how it was run: as §1
[6] = Antioxidant activity assessed as nitric oxide radical scavenging activity at 0.1 ug/ml after 150 mins; how it was run: as §1
[7] = Antioxidant activity assessed as nitric oxide radical scavenging activity at 0.6 ug/ml after 150 mins; how it was run: as §1
[8] = Inhibition of nitric oxide radical scavenging activity; how it was run: as §1
[9] = tested on: Rattus norvegicus; test: Antiinflammatory activity in Albino rat assessed as protection against carrageenan-induced hind paw oedema at 20 mg/kg, po after 3 hrs
How it was run: (§2)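 Rats (150–250 g, either sex) were fasted 18 h and grouped in sixes. Compounds or standards were given orally as a suspension in 5% DMSO. After 1 h, 0.1 ml of 1% carrageenin was injected subplantar into the right hind paw. Paw volume was read by mercury plethysmometer at once and at 3 h. % protection = 100(1−Vt/Vc) versus vehicle.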

[10] = Antioxidant activity assessed as nitric oxide radical scavenging activity at 5 ug/ml after 150 mins; how it was run: as §1
[11] = Antioxidant activity assessed as nitric oxide radical scavenging activity at 30 ug/ml after 150 mins; how it was run: as §1
[12] = Antioxidant activity assessed as nitric oxide radical scavenging activity at 35 ug/ml after 150 mins; how it was run: as §1
[13] = tested on: Mus musculus; test: Analgesic activity in Albino mouse assessed as protection against acetic acid-induced writhing at 10 mg/kg, ip within 30 mins; details: route intraperitoneal
How it was run: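 Mice (20–25 g, either sex) starved 16 h, six per group, given 10 mg/kg i.p.; vehicle control received 1% DMSO at 0.5 ml/100 g. After 1 h, 0.1 ml of 3% acetic acid was given. Writhes were counted over 30 min, and the group mean was expressed as % inhibition versus control. Student's t-test was used.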

[14] = Antioxidant activity assessed as nitric oxide radical scavenging activity at 20 ug/ml after 150 mins; how it was run: as §1
[15] = tested on: Rattus norvegicus; test: Antiinflammatory activity in Albino rat assessed as protection against carrageenan-induced hind paw oedema at 40 mg/kg, po after 3 hrs; how it was run: as §2
[16] = Antioxidant activity assessed as nitric oxide radical scavenging activity at 25 ug/ml after 150 mins; how it was run: as §1
[17] = tested on: Rattus norvegicus; test: Antiinflammatory activity in Albino rat assessed as protection against carrageenan-induced hind paw oedema at 10 mg/kg, po after 3 hrs; how it was run: as §2
[18] = Antioxidant activity assessed as nitric oxide radical scavenging activity at 10 ug/ml after 150 mins; how it was run: as §1
[19] = Antioxidant activity assessed as nitric oxide radical scavenging activity at 15 ug/ml after 150 mins; how it was run: as §1
[20] = tested on: Rattus norvegicus; test: Antiinflammatory activity in Albino rat assessed as protection against carrageenan-induced hind paw oedema at 100 mg/kg, po after 3 hrs; how it was run: as §2

SMILES	IC50 [8]	Activity [9]	Activity [10]	Activity [11]	Activity [12]	Activity [13]	Activity [14]	Activity [15]	Activity [16]	Activity [17]	Activity [18]	Activity [8]	Activity [19]	other results
Cc1ccc(C(=O)c2sc(Nc3ccc(F)cc3)c(C(=O)O)c2C)cc1	–	44%	inactive	inactive	inactive	22%	inactive	42%	inactive	38%	inactive	inactive	inactive	–
Cc1ccc(C(=O)c2sc(Nc3ccc(Cl)cc3)c(C(=O)O)c2C)cc1	–	68%	inactive	inactive	inactive	24%	inactive	59%	inactive	63%	inactive	inactive	inactive	–
COC(=O)c1c(Nc2ccc(C)cc2)sc(C(=O)c2ccc(OC)cc2)c1C	–	63%	inactive	inactive	inactive	45%	inactive	70%	inactive	50%	inactive	inactive	inactive	–
Cc1ccc(Nc2sc(C(=O)c3ccc(C)cc3)c(C)c2C(=O)O)cc1	–	38%	inactive	inactive	inactive	18%	inactive	38%	inactive	35%	inactive	inactive	inactive	–
COC(=O)c1c(Nc2ccc(F)cc2)sc(C(=O)c2ccc(C)cc2)c1C	–	46%	inactive	inactive	inactive	37%	inactive	23%	inactive	38%	inactive	inactive	inactive	–
COc1ccc(C(=O)c2sc(Nc3ccc(C)cc3)c(C(=O)O)c2C)cc1	–	63%	inactive	inactive	inactive	26%	inactive	62%	inactive	56%	inactive	inactive	inactive	–
Cc1cccc(Nc2ccccc2C(=O)O)c1C [MEFENAMIC ACID]	–	–	–	–	–	–	–	–	–	–	–	–	–	Activity [20]: 39%

Further lines, with some results ahead:

IC50 [8]	SMILES	Activity [9]	Activity [10]	Activity [11]	Activity [12]	Activity [13]	Activity [14]	Activity [15]	Activity [16]	Activity [17]	Activity [18]	Activity [8]	Activity [19]	other results
0.52 µg/mL (≈ 2.95 µM)	O=C1O[C@H]([C@@H](O)CO)C(O)=C1O [ASCORBIC ACID]	–	–	–	–	–	–	–	–	–	–	–	–	Activity [1]: 58.3%; Activity [2]: 70.2%; Activity [3]: 41.6%; Activity [4]: 29.5%; Activity [5]: 11.5%; Activity [6]: 2.98%; Activity [7]: 39.3%
171.43 µg/mL (≈ 469 µM)	COC(=O)c1c(Nc2ccccc2)sc(C(=O)c2ccc(C)cc2)c1C	49%	2.08%	9.35%	10.2%	27%	6.06%	53%	8.16%	43%	3.16%	–	4.59%	–
72.21 µg/mL (≈ 175 µM)	COC(=O)c1c(Nc2ccc(OC)cc2)sc(C(=O)c2ccc(OC)cc2)c1C	72%	4.29%	20.5%	25.1%	40%	12%	76%	15.4%	71%	5.9%	–	7.8%	–
118.32 µg/mL (≈ 307 µM)	COc1ccc(C(=O)c2sc(Nc3ccc(F)cc3)c(C(=O)O)c2C)cc1	57%	0.1%	10.5%	12.8%	28%	3.58%	54%	8.36%	57%	0.98%	–	1.98%	–
259.47 µg/mL (≈ 738 µM)	Cc1ccc(C(=O)c2sc(Nc3ccccc3)c(C(=O)O)c2C)cc1	47%	0.26%	5.13%	5.55%	17%	2.68%	42%	4.35%	45%	0.85%	–	1.25%	–
74.17 µg/mL (≈ 186 µM)	COC(=O)c1c(Nc2ccc(F)cc2)sc(C(=O)c2ccc(OC)cc2)c1C	53%	5.28%	23.2%	25.6%	40%	18.1%	58%	20.2%	36%	14%	–	15.2%	–
36.57 µg/mL (≈ 92 µM)	COc1ccc(Nc2sc(C(=O)c3ccc(OC)cc3)c(C)c2C(=O)O)cc1	75%	20.1%	41.2%	51%	22%	32.5%	69%	38.5%	72%	23.5%	–	30.6%	–

Source: ChEMBL document CHEMBL1147872, “Syntheses of new tetrasubstituted thiophenes as novel anti-inflammatory agents” (Eur J Med Chem, 2007)
